Measured values reported in ChEMBL document CHEMBL1795210, “Synthesis and screening of (E)-1-(β-D-galactopyranosyl)-4-(aryl)but-3-ene-2-one against Mycobacterium tuberculosis” (2011).
In brackets after ≈: the same amount, converted by molar mass.

Tested on: Mycobacterium tuberculosis
Test: Antimicrobial activity against Mycobacterium tuberculosis H37Rv after 28 days by agar dilution method
Type: functional
Settings: 672 h
Summary of the method: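 Agar dilution on Middlebrook 7H11 with OADC supplement. Compound serially diluted into the agar, […]. H37Rv inoculum from fresh 7H11 slants, set to 1 mg/mL wet weight in 0.05% Tween 80 saline, diluted 10^2 to about 10^7 cfu/mL; 5 µL spotted per tube. Incubated at 37 C, read at 28 days. MIC = lowest concentration giving complete growth inhibition.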

SMILES | MIC [µg/mL]
O=C(/C=C/c1ccc(CO)o1)C[C@@H]1O[C@H](CO)[C@H](O)[C@H](O)[C@H]1O | 1.56 (≈ 4.75 µM)
COc1ccc(-c2ccc(/C=C/C(=O)C[C@@H]3O[C@H](CO)[C@H](O)[C@H](O)[C@H]3O)o2)cc1Cl | 3.13 (≈ 7.13 µM)
O=C(/C=C/c1ccc(-c2ccc(Cl)cc2[N+](=O)[O-])o1)C[C@@H]1O[C@H](CO)[C@H](O)[C@H](O)[C@H]1O | > 12.5
O=C(/C=C/c1ccc(-c2ccccc2[N+](=O)[O-])o1)C[C@@H]1O[C@H](CO)[C@H](O)[C@H](O)[C@H]1O | > 12.5
O=C(/C=C/c1ccc2c(c1)OCO2)C[C@@H]1O[C@H](CO)[C@H](O)[C@H](O)[C@H]1O | 1.56 (≈ 4.43 µM)
COc1c(O)cc(/C=C/C(=O)C[C@@H]2O[C@H](CO)[C@H](O)[C@H](O)[C@H]2O)cc1[N+](=O)[O-] | 1.56 (≈ 3.91 µM)
COc1cc(/C=C/C(=O)C[C@@H]2O[C@H](CO)[C@H](O)[C@H](O)[C@H]2O)cc(OC)c1OC | 6.25 (≈ 15.7 µM)
COc1cc(OC)c(/C=C/C(=O)C[C@@H]2O[C@H](CO)[C@H](O)[C@H](O)[C@H]2O)c(OC)c1 | 6.25 (≈ 15.7 µM)
COc1ccc(/C=C/C(=O)C[C@@H]2O[C@H](CO)[C@H](O)[C@H](O)[C@H]2O)cc1Br | > 12.5
O=C(/C=C/c1ccc(C(=O)O)cc1)C[C@@H]1O[C@H](CO)[C@H](O)[C@H](O)[C@H]1O | 1.56 (≈ 4.43 µM)
CN(C)c1ccc(/C=C/C(=O)C[C@@H]2O[C@H](CO)[C@H](O)[C@H](O)[C@H]2O)cc1 | 1.56 (≈ 4.44 µM)
O=C(/C=C/c1ccc(N(CCO)CCO)cc1)C[C@@H]1O[C@H](CO)[C@H](O)[C@H](O)[C@H]1O | 6.25 (≈ 15.2 µM)
O=C(/C=C/c1ccc2ccccc2n1)C[C@@H]1O[C@H](CO)[C@H](O)[C@H](O)[C@H]1O | 3.13 (≈ 8.71 µM)
O=C(/C=C/c1cnc2ccccc2c1)C[C@@H]1O[C@H](CO)[C@H](O)[C@H](O)[C@H]1O | 6.25 (≈ 17.4 µM)
O=C(/C=C/c1ccc2cccc(O)c2n1)C[C@@H]1O[C@H](CO)[C@H](O)[C@H](O)[C@H]1O | 3.13 (≈ 8.34 µM)
C=Cc1cccc(/C=C/C(=O)C[C@@H]2O[C@H](CO)[C@H](O)[C@H](O)[C@H]2O)c1 | 3.13 (≈ 9.36 µM)
C#Cc1ccccc1/C=C/C(=O)C[C@@H]1O[C@H](CO)[C@H](O)[C@H](O)[C@H]1O | > 12.5
O=C(/C=C/c1ccc(-c2ccccc2)cc1)C[C@@H]1O[C@H](CO)[C@H](O)[C@H](O)[C@H]1O | 6.25 (≈ 16.3 µM)
O=C(/C=C/c1cc(C(F)(F)F)ccc1C(F)(F)F)C[C@@H]1O[C@H](CO)[C@H](O)[C@H](O)[C@H]1O | 12.5 (≈ 28.1 µM)
CC[C@@H](CO)NCCN[C@@H](CC)CO [ETHAMBUTOL] | 1.56 (≈ 7.64 µM)
NNC(=O)c1ccncc1 [ISONIAZID] | 0.05 (≈ 0.365 µM)
CO[C@H]1/C=C/O[C@@]2(C)Oc3c(C)c(O)c4c(O)c(c(/C=N/N5CCN(C)CC5)c(O)c4c3C2=O)NC(=O)/C(C)=C\C=C\[C@H](C)[C@H](O)[C@@H](C)[C@@H](O)[C@@H](C)[C@H](OC(C)=O)[C@@H]1C [RIFAMPIN] | 0.1 (≈ 0.122 µM)
